The values that follow come from paper PMC4726456 (Cell, 2014).

One series deals with microtubules and tubulin. The series is described as follows: Acetylation activity of TAT mutants with microtubules and tubulin. Conditions: Figure 2C. Format: biochemical.
Series [1] concerns dolastatin-induced tubulin rings. The series is described as follows: Stacking of dolastatin-induced tubulin rings by TAT. Conditions: Figures S3D, S3E.
The test system of series [2] is tubulin. The series is described as follows: Activity of bead-coupled biotinylated TAT with tubulin. In kind it is biochemical. Conditions: 1 µm streptavidin beads; Figure 6A. In outline:
(§1)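 Biotinylated TAT was either immobilized on 1 µm diameter streptavidin beads or left free in solution. Each form was reacted with tubulin or with microtubules. Activity was normalized to the free enzyme. About 15% unpolymerized tubulin was present in the microtubule reactions.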

Series [3] concerns microtubules. The series is described as follows: Activity of bead-coupled biotinylated TAT with microtubules. Format: biochemical. The settings on record: 1 µm streptavidin beads; Figure 6A. In a few lines:
as §1

Series [4] deals with microtubules. Format: biochemical. Conditions: for Effect on microtubule acetylation by TAT: saturating concentration of MAP.
For series [5], the system named is S. cerevisiae microtubules. The series is described as follows: Single-molecule TIRF of TAT-GFP on S. cerevisiae microtubules. The settings on record: purified S. cerevisiae microtubules and engineered with human C-terminal tails. In kind it is binding, Saccharomyces cerevisiae.
Series [6] concerns microtubules. The series is described as follows: Single-molecule TIRF of TAT-GFP scanning on microtubules. Conditions: for Effect on TAT-GFP microtubule scanning: saturating concentration of MAP. In kind it is binding.
Series [7] concerns the target microtubules. The series is described as follows: TAT binding to microtubules in sedimentation assays. The settings on record: read-out: Kd for microtubules, Figure S3B and C.
A further series has as its system TAT. Conditions: ref Friedmann et al., 2012; cited from earlier work.
The subject of series [8] is microtubules. The series is described as follows: Microtubule acetylation assay. In kind it is biochemical. Conditions: bulk measurements.
In series [9] the test system is tubulin. The series is described as follows: Tubulin acetylation assay. Format: biochemical.
In another series the test system is unpolymerized tubulin. The series is described as follows: TAT-tubulin complex formation by analytical ultracentrifugation. Format: binding. The settings on record: TAT concentrations as high as 40 µM.
Series [10] relates to microtubules. The series is described as follows: Immunofluorescence of acetylation distribution on microtubules. Format: biochemical. The settings on record: taxol stabilized microtubules; antibody specific for acetylated tubulin; Figure 4. In outline:
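Recombinant TAT acetylated taxol-stabilized microtubules in vitro. Excess enzyme was used at a 10:1 TAT:tubulin molar ratio and sampled over a time course. Marks were detected by immunofluorescence. Line-scans were taken along microtubules in the acetylated-tubulin channel. End analysis at 15 s averaged 25 line-scans from the tip to 5 µm inward.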

The next series has as its system tubulin polymers. The series is described as follows: TAT activity with tubulin polymers of diverse geometries. Format: biochemical. Conditions: Figure 3A, N≥3. In outline:
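Microtubule substrate was stabilized with 20 µM taxol. Negative-stain EM confirmed dolastatin-10 rings, Zn sheets and microtubules under the reaction conditions. Values are means ± S.E.M. (N≥3), compared by t-test.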

Numbering of substitutions follows the chain as printed. Numbers in names are those of the source. Where “and” joins values, the source holds several entries; their conditions need not be identical. Equal entries are not always repeated.

B1: F105A TAT mutant: F105A TAT mutant defective in acetylation (protein)
chain: MEFPFDVDALFPERITVLDQHLRPPARRPGTTTPARVDLQQQIMTIIDELGKASAKAQNLSAPITSASRMQSNRHVVYILKDSSARPAGKGAIIGFIKVGYKKLAVLDDREAHNEVEPLCILDFYIHESVQRHGHGRELFQYMLQKERVEPHQLAIDRPSQKLLKFLNKHYNLETTVPQVNNFVIFEGFFAHQHRPPAPSLRATRHSRAAAVDPTPAAPARKLPPKRAEGDIKPYSSSDREFLKVAVEPPWPLNRAPRRATPPAHPPPRSSSLGNSPERGPLRPFVPEQELLRSLRLCPPHPTARLLLAADPGGSPAQRRRTRGTPPGLVAQSCCYSRHGGVNSSSPNTGNQDSKQGEQETKNRSASEEQALSQDGSGEKPMHTAPPQAPAPPAQSWTVGGDILNARFIRNLQERRSTRPW
Consider B1, for which the “Effect of mutation on TAT activity” value is “defective in acetylation” in the series on microtubules and tubulin (N≥3); “severely impairs enzyme activity with both tubulin and microtubules” in the series with microtubules and tubulin (N≥3, listed as Phe105). Further, in series [1], the “Stacking of dolastatin-induced tubulin rings” value is “impaired in stack formation”.

B2: bead-coupled TAT: C-terminally biotinylated TAT construct coupled to streptavidin beads 1 µm in diameter (protein, UniProt Q5SQI0 1-421, looked up)
Alpha-tubulin …: B1 chain with A105F
modifications: C-terminal biotin, streptavidin beads
With B2, in the series on tubulin [2], the “Activity with tubulin when bead-coupled” value was “retained activity with tubulin”. Besides, in the series with microtubules [3], the “Reduction of activity with microtubules on bead coupling” value was about 89%.

B3: TAT-GFP: purified TAT-GFP for single-molecule TIRF microscopy (protein)
chain: B1 chain with A105F
modifications: left off: GFP, end not stated, kept
Take B3: in the series with microtubules [4] (Figure S5), the “Activity of GFP fusion vs untagged protein” value is listed as “comparable to that of the untagged protein”. Besides, the “Scanning on S. cerevisiae microtubules” value in series [5] is given as “do not observe TAT-GFP scanning”. Further, the “Interaction time (τ), doublecortin” value in the series with microtubules [6] (microtubules with saturating doublecortin) is 1.4 s. The “1D diffusion coefficient on microtubules” value in the series with microtubules [6] (undecorated microtubules, MSD fit, 100 ms frames, mean, legend: fit) was 0.27 µm^2/s and 0.27 ± 0.01 µm^2/s. Further, in the series on microtubules [6] (undecorated microtubules, N=163, Figure 5D), the Scan starting position entry is given as “randomly distributed on the microtubule, showing no bias for ends”. Moreover, the “Interaction time (τ) on microtubules” value in the series on microtubules [6] (undecorated microtubules, exponential fit corrected for photobleaching, N=269) is 1.5 s and 1.5 ± 0.3 s.

B4: doublecortin: microtubule binding protein covering the fenestration at the vertices between four tubulin dimers (protein)
chain: MELDFGHFDERDKTSRNMRGSRMNGLPSPTHSAHCSFYRTRTLQALSNEKKAKKVRFYRNGDRYFKGIVYAVSSDRFRSFDALLADLTRSLSDNINLPQGVRYIYTIDGSRKIGSMDELEEGESYVCSSDNFFKKVEYTKNVNPNWSVNVKTSANMKAPQSLASSNSAQARENKDFVRPKLVTIIRSGVKPRKAVRVLLNKKTAHSFEQVLTDITEAIKLETGVVKKLYTLDGKQVTCLHDFFGDDDVFIACGPEKFRYAQDDFSLDENECRVMKGNPSATAGPKASPTPQKTSAKSPGPMRRSKSPADSGNDQDANGTSSSQLSTPKSKQSPISTPTSPGSLRKHKDLYLPLSLDDSDSLGDSM
As for B4, the “Effect on microtubule acetylation by TAT” value with microtubules [4] (Figure 5F) is “no effect”. For the same molecule, the “Effect on TAT-GFP microtubule scanning” value with microtubules [6] (Figure 5F) was “no effect”.

B5: TAT: Homo sapiens TAT (1–196) expressed in Escherichia coli as a GST-fusion (protein)
chain: MEFPFDVDALFPERITVLDQHLRPPARRPGTTTPARVDLQQQIMTIIDELGKASAKAQNLSAPITSASRMQSNRHVVYILKDSSARPAGKGAIIGFIKVGYKKLFVLDDREAHNEVEPLCILDFYIHESVQRHGHGRELFQYMLQKERVEPHQLAIDRPSQKLLKFLNKHYNLETTVPQVNNFVIFEGFFAHQHRP
modifications: left off: GST, end not stated, state not stated
As to B5, at microtubules [7], the Kd (as a rule, the concentration at which binding is half-saturated) is about 44 µM. Moreover, in the series with microtubules [4] (Figures S5G and S5H), the “Acetylation of unmodified microtubules vs brain microtubules” value is on record as “as effectively as brain microtubules”. In the series on microtubules [4] (subtilisin microtubules, Figure 5F), the “Microtubule acetylation after removal of C-terminal tails” value was “unaffected by removal of the C-terminal tails”. In addition, in the series on TAT, the Michaelis-Menten constant (Km) (in general, the substrate concentration at which the rate is half of its maximum) was about 32 µM. Besides, in the series with microtubules [8], the “Acetylation rate with microtubules” value is about 1.6 h⁻¹. Further, the “Catalytic rate with tubulin” value in the series with tubulin [9] is 0.4 h⁻¹. For the same molecule, the “Stable complex formation with unpolymerized tubulin” value with unpolymerized tubulin was “undetectable”. Also, the “Distribution of acetylation along microtubule” value in the series on microtubules [10] is given as “acetylates along the entire microtubule without a preference for ends”. The “TAT activity with microtubules vs unpolymerized tubulin” value in the series with tubulin polymers is “largest activity enhancement over unpolymerized tubulin is seen with microtubules”. In addition, in [1], the “Stacking of dolastatin-induced tubulin rings” value is on record as “promotes stacking of dolastatin-induced tubulin rings in a dose-dependent manner”. The “Total microtubule length scanned, subtilisin-treated vs untreated microtubules” value in the series with microtubules [6] (50 microtubules, Figure 5F) is given as “covers the same total microtubule length”. Besides, the “Interaction time (τ), labeled spastin” value in the series on microtubules [6] (microtubules coated with DyLight 550 labeled spastin, ATPγS) is reported as 1.5 s. Further, the “Average microtubule length scanned” value in the series with microtubules [6] (undecorated microtubules, Figure S5B) is reported as 2.9 µm. The Maximum scan excursion entry with microtubules [6] (undecorated microtubules, excursions up to, Figure S5B) was “up to 10.4 µm”.

B6: kinesin: motor domain of kinesin-5 (protein)
chain: MASQPNSSAKKKEEKGKNIQVVVRCRPFNLAERKASAHSIVECDPVRKEVSVRTGGLADKSSRKTYTFDMVFGASTKQIDVYRSVVCPILDEVIMGYNCTIFAYGQTGTGKTFTMEGERSPNEEYTWEEDPLAGIIPRTLHQIFEKLTDNGTEFSVKVSLLEIYNEELFDLLNPSSDVSERLQMFDDPRNKRGVIIKGLEEITVHNKDEVYQILEKGAAKRTTAATLMNAYSSRSHSVFSVTIHMKETTIDGEELVKIGKLNLVDLAGSENIGRSGAVDKRAREAGNINQSLLTLGRVITALVERTPHVPYRESKLTRILQDSLGGRTRTSIIATISPASLNLEETLSTLEYAHRAKNILNKPEVNQKLTKKALIKEYTEEIERLKRDLAAAREKNGVYISEENFRVMSGKLTVQEEQIVELIEKIGAVEEELNRVTELFMDNKNELDQCKSDLQNKTQELETTQKHLQETKLQLVKEEYITSALESTEEKLHDAASKLLNTVEETTKDVSGLHSKLDRKKAVDQHNAEAQDIFGKNLNSLFNNMEELIKDGSSKQKAMLEVHKTLFGNLLSSSVSALDTITTVALGSLTSIPENVSTHVSQIFNMILKEQSLAAESKTVLQELINVLKTDLLSSLEMILSPTVVSILKINSQLKHIFKTSLTVADKIEDQKKELDGFLSILCNNLHELQENTICSLVESQKQCGNLTEDLKTIKQTHSQELCKLMNLWTERFCALEEKCENIQKPLSSVQENIQQKSKDIVNKMTFHSQKFCADSDGFSQELRNFNQEGTKLVEESVKHSDKLNGNLEKISQETEQRCESLNTRTVYFSEQWVSSLNEREQELHNLLEVVSQCCEASSSDITEKSDGRKAAHEKQHNIFLDQMTIDEDKLIAQNLELNETIKIGLTKLNCFLEQDLKLDIPTGTTPQRKSYLYPSTLVRTEPREHLLDQLKRKQPELLMMLNCSENNKEETIPDVDVEEAVLGQYTEEPLSQEPSVDAGVDCSSIGGVPFFQHKKSHGKDKENRGINTLERSKVEETTEHLVTKSRLPLRAQINL
For B6, the “Effect on microtubule acetylation by TAT” value in the series with microtubules [4] (Figure 5F) is recorded as “no effect”. Besides, in the series on microtubules [6] (Figure 5F), the “Effect on TAT-GFP microtubule scanning” value was “no effect”.
